The source made the active and inactive calls. The rule behind the calls is not given here.
Experiments:
[1] = target: T1, Polyunsaturated fatty acid 5-lipoxygenase (Homo sapiens, UniProt P09917); assay: Inhibition of human recombinant 5-lipoxygenase expressed in Escherichia coli BL21 assessed as enzyme product formation using arachidonic acid as substrate after 10 mins by RP-HPLC analysis
T1 sequence (P09917 whole entry): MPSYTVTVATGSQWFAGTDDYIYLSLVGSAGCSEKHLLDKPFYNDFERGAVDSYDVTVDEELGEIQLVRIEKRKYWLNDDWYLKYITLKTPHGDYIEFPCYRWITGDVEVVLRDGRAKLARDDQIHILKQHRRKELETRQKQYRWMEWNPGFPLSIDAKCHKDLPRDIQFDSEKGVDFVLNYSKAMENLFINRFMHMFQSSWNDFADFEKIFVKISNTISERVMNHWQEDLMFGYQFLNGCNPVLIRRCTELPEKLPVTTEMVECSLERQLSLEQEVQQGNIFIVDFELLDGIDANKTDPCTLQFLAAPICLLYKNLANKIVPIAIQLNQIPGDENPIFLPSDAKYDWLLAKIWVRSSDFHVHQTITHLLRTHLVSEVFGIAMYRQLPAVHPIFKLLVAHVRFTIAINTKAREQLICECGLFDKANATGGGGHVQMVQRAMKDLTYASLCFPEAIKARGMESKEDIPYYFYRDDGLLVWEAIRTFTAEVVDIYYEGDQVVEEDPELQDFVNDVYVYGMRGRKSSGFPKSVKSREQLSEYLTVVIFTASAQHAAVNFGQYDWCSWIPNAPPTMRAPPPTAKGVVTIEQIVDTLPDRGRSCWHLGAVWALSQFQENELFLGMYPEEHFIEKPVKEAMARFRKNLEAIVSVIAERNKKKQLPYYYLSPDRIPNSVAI
Method in brief: (§1)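 Human 5-LO expressed in E. coli BL21 (pT3-5LO), affinity-purified and used at once. 0.5 µg enzyme in 1 ml PBS/EDTA with 1 mM ATP preincubated with compound 5–10 min at 4 °C, then warmed 30 s at 37 °C. Reaction started with 2 mM CaCl₂ and AA (routinely 20 µM), with or without 1 µM 13(S)-HpODE. Run 10 min at 37 °C, stopped with ice-cold methanol, products analysed by HPLC. Washout: 10-fold dilution (10 to 1 µM).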

Prostaglandin E synthase = target: T2, Prostaglandin E synthase (Homo sapiens, UniProt O14684); assay: Inhibition of mPGES-1 in human IL-1beta-stimulated A549 cell microsomes assessed as reduction of PGE2 formation from PGH2 after 15 mins; set-up: species or system Microsome
T2 sequence (O14684 whole entry): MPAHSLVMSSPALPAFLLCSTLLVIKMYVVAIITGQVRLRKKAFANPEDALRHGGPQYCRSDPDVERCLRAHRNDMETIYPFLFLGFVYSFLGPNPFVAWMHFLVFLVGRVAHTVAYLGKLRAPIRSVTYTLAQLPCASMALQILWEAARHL
Method in brief: (§2)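 Microsomes from A549 cells stimulated 72 h with IL-1β (1 ng/ml), diluted to 50 µg/ml in 0.1 M potassium phosphate pH 7.4 with 2.5 mM glutathione. Preincubated with compound (1% DMSO final) 15 min at 4 °C. Reaction started with 20 µM PGH₂, run 1 min at 4 °C, stopped with FeCl₂/citric acid containing 11β-PGE₂; PGE₂ quantified. Mean of n = 3–5.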

[2] = target: T1, Polyunsaturated fatty acid 5-lipoxygenase; assay: Inhibition of 5-lipoxygenase in A23187-stimulated human PMNL assessed as enzyme product formation preincubated 15 mins by RP-HPLC analysis in presence of exogenous arachidonic acid
Method in brief: (§3)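 Freshly isolated human PMNL (5 × 10⁶/ml PGC buffer: PBS pH 7.4, 1 mg/ml glucose, 1 mM CaCl₂) preincubated with compound 15 min at 37 °C. Stimulated with 2.5 µM A23187 plus exogenous AA for 10 min at 37 °C. Stopped with methanol, PGB₁ added as internal standard, lipoxygenase products analysed by HPLC. Mean of n = 3–5.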

A549 = assay: Cytotoxicity against human A549 cells assessed as cell viability at 10 uM after 16 hrs by MTT assay; format: cell-based; settings: a549, 5 h, in the assay text read “5 hrs” for “16 hrs”
Method in brief: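 A549 cells plated at 4 × 10⁴ cells per well, incubated 16 h at 37 °C, 5% CO₂, then exposed to 10 µM compound or DMSO (≤0.3% final) for 5 h. MTT added for 4 h, formazan solubilized with SDS in 20 mM HCl, absorbance at 595 nm read relative to vehicle-treated cells.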

[3] = target: T3, Prostaglandin G/H synthase 1 (Ovis aries) (UniProt P05979); assay: Inhibition of ovine COX1 assessed as residual activity at 10 uM after 5 mins
T3 sequence (whole entry): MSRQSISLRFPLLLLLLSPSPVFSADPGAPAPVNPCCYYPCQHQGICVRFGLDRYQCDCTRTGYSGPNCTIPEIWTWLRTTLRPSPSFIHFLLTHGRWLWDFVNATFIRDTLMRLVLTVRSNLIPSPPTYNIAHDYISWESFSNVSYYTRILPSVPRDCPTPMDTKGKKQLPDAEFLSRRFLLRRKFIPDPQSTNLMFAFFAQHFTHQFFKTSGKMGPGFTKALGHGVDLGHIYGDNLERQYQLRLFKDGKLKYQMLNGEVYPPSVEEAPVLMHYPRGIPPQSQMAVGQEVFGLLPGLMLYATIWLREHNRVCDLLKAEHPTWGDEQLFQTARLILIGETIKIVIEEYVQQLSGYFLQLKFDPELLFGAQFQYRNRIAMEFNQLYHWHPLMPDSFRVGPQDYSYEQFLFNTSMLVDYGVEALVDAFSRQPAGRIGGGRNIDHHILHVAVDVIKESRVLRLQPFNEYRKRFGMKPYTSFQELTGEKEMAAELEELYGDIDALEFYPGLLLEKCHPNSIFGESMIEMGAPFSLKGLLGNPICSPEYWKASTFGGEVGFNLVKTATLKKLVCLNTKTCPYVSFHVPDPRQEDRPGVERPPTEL
Method in brief: (§4)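 Ovine COX-1 (50 units) or human recombinant COX-2 (20 units) in 1 ml 100 mM Tris pH 8 with 5 mM glutathione, 5 µM haemoglobin and 100 µM EDTA. Preincubated with 10 µM compound 5 min at 4 °C, warmed 60 s at 37 °C. Started with AA (5 µM for COX-1, 2 µM for COX-2), run 5 min at 37 °C. 12-HHT extracted and analysed by HPLC. n = 3.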

[4] = target: T4, Prostaglandin G/H synthase 2 (Homo sapiens) (UniProt P35354); assay: Inhibition of human recombinant COX2 assessed as residual activity at 10 uM after 5 mins; method in brief: as §4
T4 sequence (whole entry): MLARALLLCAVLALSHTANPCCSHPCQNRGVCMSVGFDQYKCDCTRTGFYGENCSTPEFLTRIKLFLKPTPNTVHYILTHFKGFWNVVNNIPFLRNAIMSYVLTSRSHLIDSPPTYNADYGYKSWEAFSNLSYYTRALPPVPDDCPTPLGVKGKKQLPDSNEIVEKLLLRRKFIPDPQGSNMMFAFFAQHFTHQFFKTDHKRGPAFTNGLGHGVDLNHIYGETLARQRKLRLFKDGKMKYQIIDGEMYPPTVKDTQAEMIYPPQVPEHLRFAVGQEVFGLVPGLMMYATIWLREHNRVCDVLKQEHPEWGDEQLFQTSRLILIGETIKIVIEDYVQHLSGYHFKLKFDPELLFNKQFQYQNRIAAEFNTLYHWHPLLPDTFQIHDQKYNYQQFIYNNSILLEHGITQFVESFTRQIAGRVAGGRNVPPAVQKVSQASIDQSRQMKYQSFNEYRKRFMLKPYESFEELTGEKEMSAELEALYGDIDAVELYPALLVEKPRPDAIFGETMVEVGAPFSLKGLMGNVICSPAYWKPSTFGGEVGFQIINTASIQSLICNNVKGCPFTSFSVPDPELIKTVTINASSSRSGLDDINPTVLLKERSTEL

[5] = target: T5, Polyunsaturated fatty acid 5-lipoxygenase (Homo sapiens) (UniProt P09917); assay: Inhibition of human recombinant 5-lipoxygenase expressed in Escherichia coli BL21 assessed as residual activity by measuring enzyme product formation using arachidonic acid as substrate at 10 uM after 10 mins by RP-HPLC analysis; method in brief: as §1
T5 sequence (whole entry): T1 sequence (P09917 whole entry)

[6] = target: T5, Polyunsaturated fatty acid 5-lipoxygenase (Homo sapiens); assay: Inhibition of 5-lipoxygenase in A23187-stimulated human PMNL assessed as residual activity by measuring enzyme product formation at 10 uM preincubated 15 mins by RP-HPLC analysis in presence of exogenous arachidonic acid; method in brief: as §3
[7] = target: T6, Prostaglandin E synthase (Homo sapiens) (UniProt O14684); assay: Inhibition of mPGES-1 in human IL-1beta-stimulated A549 cell microsomes assessed as residual activity by measuring reduction of PGE2 formation from PGH2 at 10 uM after 15 mins; settings: Microsome; method in brief: as §2
T6 sequence (whole entry): T2 sequence (O14684 whole entry)

SMILES	IC50 [1] [µM]	IC50 (Prostaglandin E synthase) [µM]	IC50 [2] [µM]	Activity (A549)	inhibition [3]	inhibition [4]	Activity [5] [%]	Activity [6] [%]	Activity [7] [%]	inhibition [7]
CCCC[C@H](Sc1ccc(OCCCOc2cccc(C)c2C)cc1)C(=O)O	8.2	4.6	2	Non-toxic	–	–	–	–	–	–
CCCCC(Sc1ccc(OCCCOc2cccc3c2CCCC3)cc1)C(=O)O (centres undefined)	4.5	2.2	1.4	Non-toxic	inactive	inactive	–	–	–	–
CCCCC(Sc1ccc(OCCCOc2cccc(C(C)C)c2)cc1)C(=O)O (centres undefined)	6	2.7	1.4	Non-toxic	–	–	–	–	–	–
Cc1cccc(OCCCOc2ccc(CCC(=O)O)cc2)c1C	> 10	> 10	> 10	Non-toxic	–	–	81.8	80	83.9	–
CCCCC(Sc1ccc(OCCCOc2cccc(C)c2C)cc1)C(=O)O (centres undefined)	8.8	2.9	3	Non-toxic	–	–	–	–	–	–
CCCC[C@@H](Sc1ccc(OCCCOc2cccc(C)c2C)cc1)C(=O)O	10	4.2	1.1	Non-toxic	–	–	–	–	–	–
CCCC/C(=C\c1ccc(OCCCOc2cccc(C)c2C)cc1)C(=O)O	> 10	> 10	1.6	Non-toxic	–	–	88.9	–	28.3	–
CCCCC(Sc1ccc(OCCCOc2ccc3ncccc3c2)cc1)C(=O)O (centres undefined)	> 10	> 10	> 10	Non-toxic	–	–	59	92.2	–	inactive
CCCCC(Sc1ccc(OCCCOc2ccccc2C(C)C)cc1)C(=O)O (centres undefined)	7.8	4.1	1.6	Non-toxic	–	–	–	–	–	–
CCCCC(Sc1ccc(OCCCOc2ccc(C)cc2)cc1)C(=O)O (centres undefined)	> 10	9.3	5.2	Non-toxic	–	–	67.6	–	–	–
CCCCC(Sc1ccc(OCCCOc2ccc(Cl)cc2OC)cc1)C(=O)O (centres undefined)	> 10	9.4	> 10	Non-toxic	–	–	59.2	79.3	–	–
CCCCC(Sc1ccc(OCCCOc2ccccc2C)cc1)C(=O)O (centres undefined)	> 10	8.8	4.8	Non-toxic	–	–	58.3	–	–	–
Cc1cccc(OCCCOc2ccc(SCC(=O)O)cc2)c1C	> 10	> 10	> 10	Non-toxic	–	–	72.4	69.6	75.4	–
CCCCC(Sc1ccc(OCCCOc2cccc(C(F)(F)F)c2)cc1)C(=O)O (centres undefined)	9.8	2	1.6	Non-toxic	–	–	–	–	–	–
CCCCC(Sc1ccc(OCCCOc2cccc3c2CCCC3)cc1)C(=O)OCC (centres undefined)	> 10	–	> 10	Non-toxic	–	–	79.4	87.4	–	–
CCCCC(Sc1ccc(OCCCOc2cccc(C)c2)cc1)C(=O)O (centres undefined)	> 10	> 10	4.8	Non-toxic	–	–	79.3	–	58	–
CCCCC(Sc1ccc(OCCCOc2ccccc2)cc1)C(=O)O (centres undefined)	> 10	> 10	9.5	Non-toxic	–	–	69.4	–	81.9	–
CCCCC(Cc1ccc(OCCCOc2cccc(C)c2C)cc1)C(=O)O (centres undefined)	> 10	7.1	2	Non-toxic	–	–	70.8	–	–	–
CCCCC(Sc1ccc(OCCCOc2cccc(OC)c2)cc1)C(=O)O (centres undefined)	> 10	> 10	4.8	Non-toxic	–	–	67.7	–	59.1	–
CCCCC(Sc1ccc(OCCCOc2ccc(-c3ccccc3)cc2)cc1)C(=O)OCC (centres undefined)	> 10	–	> 10	Non-toxic	–	–	83	91.5	–	–
CCCCC(Sc1ccc(OCCCOc2ccccc2OC)cc1)C(=O)O (centres undefined)	> 10	> 10	> 10	Non-toxic	–	–	79.4	57.4	88.3	–
CCCCC(Sc1ccc(OCCCOc2ccc3ncccc3c2)cc1)C(=O)OCC (centres undefined)	> 10	> 10	0.8	Non-toxic	–	–	68.3	–	83.9	–

Reference: ChEMBL document CHEMBL1777776, “Identification of 2-mercaptohexanoic acids as dual inhibitors of 5-lipoxygenase and microsomal prostaglandin E₂ synthase-1” (Bioorg Med Chem, 2011)
